Data from article PMC3470735 (Nuclear medicine and biology, 2012).
Entries after “also recorded” stand apart in the source; their conditions may differ.

What was measured:
[1] = Biodistribution of 64Cu-labeled BFCs in female SCID mice; type: in vivo; conditions: for radioactivity in blood (%ID/g): 24 h post-injection; for decrease of %ID/g in kidney by 24 h: by 24 h relative to 1 h
In short: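 Female SCID mice, n = 4/group, received 64Cu-labeled chelator (0.74 MBq in 100 μL saline) by tail-vein injection; labeling was done in 0.1 M NH4OAc, pH 5.5. At 1, 4 and 24 h, mice were anesthetized with 1-2% isoflurane and killed by cervical dislocation. Blood, lung, liver, spleen, pancreas, kidney, muscle and bone were weighed and gamma-counted. %ID/g was decay-corrected and normalized to tissue weight.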

[2] = Complexation kinetics with Cu; type: physicochemical; conditions: ligand 1 mM, Cu(II) 7 μM, AAIII 14 μM, 0.15 M NH4OAc pH 5.0, room temperature, 1 h
In short: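 Cu(II)–Arsenazo III reagent made in metal-free 0.15 M NH4OAc, pH 5.0 (14 μM AAIII, 7 μM Cu(II)), kept in the dark and stirred 2 h to equilibrate. Instrument zeroed against AAIII alone. Test compound was added from a 1 mM solution into the Cu(II)–AAIII cells at room temperature. A610 was read every 30 s for 1 h and compared with Cu(II)–AAIII alone.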

[3] = cited from earlier work
[4] = In vitro rat serum stability of 64Cu-labeled chelators; type: in vitro ADME; conditions: 37 °C, 48 h incubation, TLC
In short: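 Chelator was labeled with 64Cu in 0.1 M NH4OAc, pH ~5.5. Labeled complex (10 μL, ~3.7 MBq) was added to 90 μL rat serum at 37 °C. Aliquots taken at 1, 2, 4, 24 and 48 h were run on C-18 TLC in 10% NH4OAc:MeOH (3:7), and percent 64Cu still bound was determined.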

Row | Structure (SMILES) | radioactivity in blood (%ID/g) [1] [%ID/g] | decrease of %ID/g in kidney by 24 h [1] [%] | percentage of intact 64Cu complex in rat serum [4] [%] | complexation kinetics with Cu(II) [2] | stability of 64Cu complex in rat serum [3]
1 | O=C(O)CNCCN1CCN(CC(=O)O)CCN(CC(=O)O)CC1 [NE3TA] |  |  |  |  | high stability
2 | Nc1ccc(CC2CN(CC(=O)O)CCN(CC(=O)O)CCN(CC(=O)O)CCN2CC(=O)O)cc1 (stereo not shown) [p-NH2-Bn-DOTA, 2-(4-aminobenzyl)-1,4,7,10-tetraazacyclododecane-1,4,7,10-tetraacetic acid, reference compound] | 0.47 ± 0.17 |  | 93.9 |  | 
3 | Nc1ccc(C[C@H]2CN(CC(=O)O)CCN(CC(=O)O)CCN2CC(=O)O)cc1 [p-NH2-Bn-NOTA, S-2-(4-aminobenzyl)-1,4,7-triazacyclononane-1,4,7-triacetic acid] |  |  | 97.9 |  | 

Now from value to molecule, other results behind:

Row | radioactivity in blood (%ID/g) [1] [%ID/g] | decrease of %ID/g in kidney by 24 h [1] [%] | percentage of intact 64Cu complex in rat serum [4] [%] | Structure (SMILES) | complexation kinetics with Cu(II) [2] | stability of 64Cu complex in rat serum [3]
4 | 0.18 ± 0.06 | 60 |  | O=C(O)CNC(Cc1ccc([N+](=O)[O-])cc1)CN1CCN(CC(=O)O)CCN(CC(=O)O)CC1 (stereo not shown) [C-NE3TA, 4-carboxymethyl-7-[2-(carboxymethyl-amino)-3-(4-nitro-phenyl)-propyl]-[1,4,7]triazonan-1-yl-acetic acid] | formed complexes with Cu(II) almost immediately; also recorded: rapidly formed complexes with Cu(II) | 
5 | 0.13 ± 0.06 | 60 |  | O=C(O)CN1CCN(CCN(CC(=O)O)Cc2ccc([N+](=O)[O-])cc2)CCN(CC(=O)O)CC1 [N-NE3TA, 4-carboxymethyl-7-[2-[carboxymethyl-(4-nitro-benzyl)-amino]-ethyl]-[1,4,7]triazonan-1-yl-acetic acid] | formed complexes with Cu(II) almost immediately; also recorded: rapidly formed complexes with Cu(II) | 
